Results on 6 compounds are retold here after ChEMBL document CHEMBL1132584, “5-Alkyl-2-(alkylthio)-6-(2,6-dihalophenylmethyl)-3, 4-dihydropyrimidin-4(3H)-ones: novel potent and selective dihydro-alkoxy-benzyl-oxopyrimidine derivatives” (J Med Chem, 1999).

The target in experiment [1] is Human immunodeficiency virus type 1 reverse transcriptase (Human immunodeficiency virus 1, UniProt Q72547). Briefly: Concentration required to inhibit the HIV-1 reverse transcriptase activity by 50%. The procedure, abridged:
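Purified recombinant HIV-1 RT, RNA-dependent polymerase activity. Substrate: [³H]dGTP, […] (1 Ci/mmol). Reaction 30 min at 37 °C, then acid-insoluble radioactivity counted on glass-fibre filters.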

For experiment [2], the system named is MT4. Briefly: Concentration required to achieve 50% protection of MT-4 cells from HIV-1-induced cytopathogenicity. Format: functional, cell-based. The note with it: Homo sapiens. The procedure, abridged:
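MT-4 cells (1×10^4/well) exposed to test compound dilutions (DMSO stock 200 mM, diluted in medium), then infected with HIV-1 IIIB at 100 CCID50/well; 4-day incubation at 37 °C; viable cells counted by MTT; EC50 is the dose giving 50% protection from virus-induced cytopathicity; means of at least two separate experiments.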

Experiment [3] deals with MT4. Briefly: Cytotoxicity against mock-infected MT-4 cells. Format: functional. The settings on record: Homo sapiens. The method in brief: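 Mock-infected MT-4 cells (1×10^4/well) incubated 4 days at 37 °C alongside the antiviral assay with serial compound dilutions (from 200 mM DMSO stock); viability read by MTT; CC50 is the dose lowering viability of mock-infected cells by 50%; means of at least two separate experiments.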

Experiment [4] deals with MT4. In words: Selectivity index measured as the ratio of CC50 / EC50. Format: functional. The procedure, abridged: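 Selectivity index: CC50 in mock-infected MT-4 cells divided by EC50 against HIV-1 IIIB cytopathicity in MT-4 cells, both from MTT read-out after 4-day culture.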

Compound `CC(C)Sc1nc(O)cc(Cc2c(Cl)cccc2Cl)n1` yielded an IC50 in experiment [1] of 1.5 µM. Moreover, the response in experiment [2] was half-maximal at 1.9 µM (EC50). In addition, the CC50 in experiment [3] is more than 200 µM. Moreover, the Selectivity index in experiment [4] is listed as more than 105 SI.
In the same order, the values of `CCC(C)Sc1nc(O)cc(Cc2ccc([N+](=O)[O-])cc2)n1` (centres undefined) are 1.2 µM, 1.5 µM, 151 µM and 101 SI.
In the same order, the values of `CC(C)CSc1nc(O)cc(Cc2c(F)cccc2F)n1` are 0.2 µM, 0.14 µM, 182 µM and 1300 SI.
With `CCC(C)Sc1nc(O)c(C)c(Cc2ccccc2F)n1` (centres undefined), it took 0.41 µM to reach half-maximal inhibition in experiment [1] (IC50). Moreover, it took 0.41 µM to reach a half-maximal effect in experiment [2] (EC50). This compound registered a CC50 in experiment [3] of 140 µM. In addition, the Selectivity index in experiment [4] is listed as 341 SI.
Compound `CC(C)Sc1nc(Cc2c(F)cccc2F)cc(=O)[nH]1` displayed an IC50 in experiment [1] of 0.05 µM. In addition, the EC50 in experiment [2] was 0.05 µM. The compound also registered a CC50 in experiment [3] of more than 200 µM. In addition, the Selectivity index in experiment [4] was more than 4000 SI.
In the case of `CCOCn1c(Cc2ccccc2)c(C(C)C)c(=O)[nH]c1=O` [EMIVIRINE], the IC50 in experiment [1] is 0.04 µM. Also, the EC50 in experiment [2] stood at 0.03 µM. In experiment [3], half-maximal cytotoxicity (CC50) was put at 200 µM. Further, the Selectivity index in experiment [4] stood at 6666 SI.
